Reference: ChEMBL document CHEMBL3421632, “Rational design of triazololipopeptides analogs of kisspeptin inducing a long-lasting increase of gonadotropins” (J Med Chem, 2015)
One block for each compound: values may come before it. Active and inactive are the calls of the source. The calls are words filed in the database; no cut-off is given here. *1 amine or outer side, *2 acyl side, *3 side chain or, on linkers, in order; H or OH if unused. Where a SMILES comes first, the peptide text is derived from it. [ ]: non-standard residue; d: D form. X1 = O=C(Cn1cc([C@H](Cc2ccccc2)N[*:1])nn1)[*:2]

Legend:
KiSS-1 receptor = KiSS-1 receptor (Homo sapiens, UniProt Q969F8); experiment: Agonist activity at human wild-type KISS1R expressed in HEK293 cells assessed as induction of intracellular Ca2+ mobilization after 30 mins by Fluo4 NW Ca2+ assay; format: functional, cell-based
Procedure, shortened: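 HEK293 stably expressing HA-tagged wild-type human KISS1R, plated 40 000 cells/well 48 h prior. Loaded with Fluo4 NW dye 30 min at 37 °C plus 30 min at rt. Basal read 5× at 7 s intervals, compound added (final 1 pM–1 μM), Ca2+ followed 7 min. Mean basal subtracted, AUC plotted against concentration, sigmoid fit gives EC50. Nontransfected HEK293 served as control.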

[1] = Stability in Ile-de-France ewe serum assessed as intact compound level at 50 uM incubated for 6 hrs by HPLC method; format: ADME, cell-free, Ovis aries; settings: female, sheep, read-out: Stability
Procedure, shortened: (§1)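 Ile-de-France ewe serum, stored at −20 °C and preheated 30 min at 39 °C. Peptide at 50 μM final, with L-phenylalaninol internal calibrator, incubated at 39 °C. Proteins precipitated with MeCN and spun; supernatant run on RP-HPLC (2–52% MeCN/0.1% TFA over 5 min, UV 214 nm, plus MS). Intact peak given as % of t = 0 area; five independent experiments.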

[2] = Drug metabolism in Ile-de-France ewe serum treated with 50 uM Ac-Tyr-Asn-Trp-Asn-Ser-Phe-azaGly-Leu-Arg-Tyr-NH2 assessed as retention time incubated for 6 hrs by LC-MS method; format: ADME, cell-free, Ovis aries; settings: sheep
Homo sapiens = organism: Homo sapiens; experiment: Selectivity index, ratio of EC50 for human NPFF1R to EC50 for human wild-type KISS1R
Ovis aries [3] = experiment: Increase in maximal amplitude of plasma LH level in anoestrus Ile-de-France ewe at 5 nmol, iv by radioimmunoassay (reference value: 0.6 +/- 0.5 ng/ml); format: functional
Procedure, shortened: (§2)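 Intact acyclic anoestrous Ile-de-France ewes (3–5 y, 55–70 kg), jugular catheter placed the day before. Single iv bolus of 1–15 nmol/ewe. Basal LH taken every 10 min for 30 min, then every 10 min for 2 h, every 20 min for 4 h, then hourly. Plasma LH by RIA (1051-CY-LH standard, sensitivity 0.1 ng/mL). Peak, duration and AUC derived; mean ± SEM, N = 4–6.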

[4] = target: Neuropeptide FF receptor 1 (Homo sapiens, UniProt Q9GZQ6); experiment: Agonist activity at human NPFF1R expressed in CHO cells assessed as effect on forskolin-induced cAMP accumulation after 15 mins by luminescence based assay; format: functional, cell-based
Procedure, shortened: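 CHO cells stably expressing hNPFF1R (Gαi-coupled), transfected with GloSensor; seeded 30 000 cells/well 24 h before, PBS-washed twice, loaded with GloSensor cAMP reagent 2 h. Compound added, luminescence read 15 min, then 300 nM forskolin + 0.25 mM IBMX added and read a further 120 min. Signal AUC plotted against concentration, sigmoid fit for EC50.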

Ovis aries [5] = experiment: Increase in duration of increase of plasma LH level in anoestrus Ile-de-France ewe at 5 nmol, iv by radioimmunoassay; format: functional; procedure, shortened: as §2
Ovis aries [6] = experiment: Increase in total plasma LH level in anoestrus Ile-de-France ewe at 5 nmol, iv by radioimmunoassay; format: functional, organism-based; procedure, shortened: as §2
[7] = Stability in Ile-de-France ewe serum assessed as intact compound level at 50 uM incubated for 1 hr by HPLC method; format: ADME, cell-free, Ovis aries; settings: sheep, BLD = below limit of detection; procedure, shortened: as §1

Sequence of KiSS-1 receptor (Q969F8 whole entry): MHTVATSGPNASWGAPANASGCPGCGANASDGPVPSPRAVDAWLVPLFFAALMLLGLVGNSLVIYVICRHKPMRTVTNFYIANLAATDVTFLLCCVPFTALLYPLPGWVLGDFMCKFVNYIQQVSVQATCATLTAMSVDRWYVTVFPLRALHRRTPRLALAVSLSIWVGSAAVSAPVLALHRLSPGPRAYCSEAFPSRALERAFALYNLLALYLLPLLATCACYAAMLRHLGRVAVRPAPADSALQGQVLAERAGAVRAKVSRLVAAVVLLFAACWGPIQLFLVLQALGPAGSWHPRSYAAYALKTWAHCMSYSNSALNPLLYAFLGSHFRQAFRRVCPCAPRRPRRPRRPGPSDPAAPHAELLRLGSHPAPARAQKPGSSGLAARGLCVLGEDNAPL
Sequence of Neuropeptide FF receptor 1 (Q9GZQ6 whole entry): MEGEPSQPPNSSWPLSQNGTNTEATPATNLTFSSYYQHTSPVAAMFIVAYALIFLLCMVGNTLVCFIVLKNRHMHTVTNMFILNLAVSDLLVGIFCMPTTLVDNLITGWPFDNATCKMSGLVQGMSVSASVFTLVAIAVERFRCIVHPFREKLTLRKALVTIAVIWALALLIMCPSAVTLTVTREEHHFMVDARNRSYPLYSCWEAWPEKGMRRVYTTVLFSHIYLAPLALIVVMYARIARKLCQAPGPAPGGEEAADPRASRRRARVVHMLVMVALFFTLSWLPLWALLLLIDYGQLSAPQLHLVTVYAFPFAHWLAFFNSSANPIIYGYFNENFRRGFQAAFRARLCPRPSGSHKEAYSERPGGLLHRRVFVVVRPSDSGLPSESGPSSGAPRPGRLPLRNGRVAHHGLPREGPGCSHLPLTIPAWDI

Compound: CC(C)C[C@H](N)C(=O)N[C@@H](CCCNC(=N)N)C(=O)N[C@@H](Cc1ccc(O)cc1)C(N)=O (H-Leu-Arg-Tyr-NH2)
Retention_time [2]: 7.57 min

Compound: Ac-YNWK(Ac)SFGLRY-NH2
EC50 (KiSS-1 receptor): 13.9 nM

Compound: Ac-YNWNK(Ac)FGLRY-NH2
EC50 (KiSS-1 receptor): 7.2 nM

Compound: Ac-YNWNSF-OH
Retention_time [2]: 9.51 min

Continued by falling EC50 (KiSS-1 receptor), values first:

Stability [7]: BLD | EC50 (KiSS-1 receptor): 2.5 nM
Compound: H-YNWNSFGLRY-NH2
Activity (Ovis aries [3]): 3.3 ng/mL

EC50 (KiSS-1 receptor): 0.9 nM
Compound: Ac-K(Ac)NWNSFGLRY-NH2

EC50 (KiSS-1 receptor): 0.6 nM | remaining at 6 h, 50 µM [1]: 61.4%
Compound: CC(=O)N[C@@H](Cc1ccc(O)cc1)C(=O)N[C@@H](CC(N)=O)C(=O)N[C@@H](Cc1c[nH]c2ccccc12)C(=O)N[C@@H](CC(N)=O)C(=O)N[C@@H](CO)C(=O)N[C@@H](Cc1ccccc1)c1cn(CC(=O)N[C@@H](CC(C)C)C(=O)N[C@@H](CCCNC(=N)N)C(=O)N[C@@H](Cc2ccc(O)cc2)C(N)=O)nn1 (Ac-YNWNS[X1]LRY-NH2)

EC50 (KiSS-1 receptor): 0.1 nM
Compound: Ac-YK(Ac)WNSFGLRY-NH2

EC50 (KiSS-1 receptor): 0.08 nM
Compound: Ac-YNK(Ac)NSFGLRY-NH2

EC50 (KiSS-1 receptor): 0.07 nM | remaining at 6 h, 50 µM [1]: 2.6% | Ratio EC50 (Homo sapiens): > 10000 | EC50 [4]: > 5000 nM
Compound: Ac-YNWNSFGLRY-NH2
Activity (Ovis aries [3]): 3.9 ng/mL | Activity (Ovis aries [5]): Active | Activity (Ovis aries [6]): Active
